Four proteins from ChEMBL document CHEMBL1131831, “A rapid method to identify exo-protease inhibitors” (Bioorg Med Chem Lett, 1999) can be followed below.

Substrate in data set [1]: CC(C)C[C@H](NC(=O)[C@H](N)Cc1ccc(O)cc1)C(=O)N[C@@H](C(=O)N(C)c1ccc(C#C/C=C/c2ccc([N+](=O)[O-])c(O)c2)cc1)C(C)C
Nature of the data set: Proteolysis constant (Km), when mixed with human leukocyte elastase (HLE) enzyme for the conversion of water-soluble compound to fluorescent oil-soluble compound. The procedure, abridged:
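Human leukocyte elastase (1 unit = 1.2 µg; releases 1 µmol/min p-nitrophenol from N-t-BOC-L-alanine-p-nitrophenyl ester, pH 6.5, 37 °C) in 50 mM NaOAc, 100 mM NaCl, 8 mM NaN3 pH 6.0. Enzyme mixed with 12 µM substrate in buffer under a trace mineral-oil layer, shaken at 37 °C. Released fluorophore extracted into oil, diluted with n-heptane, quantified by absorbance at 424 nm against oil at 272 nm.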

Substrate in data set [2]: CN(C(=O)[C@@H](CCCCC(=N)N)NC(=O)[C@H](Cc1ccccc1)NC(=O)[C@H]1CCCN1C(=O)OCc1ccccc1)c1ccc(C#C/C=C/c2ccc([N+](=O)[O-])c(O)c2)cc1
Nature of the data set: Proteolysis constant (Km), when mixed with kallikrein enzyme for the conversion of water-soluble compound to fluorescent oil-soluble compound. The procedure, abridged: (§1)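 Porcine pancreatic trypsin (type IX), porcine pancreatic kallikrein, bovine spleen cathepsin B and porcine pancreatic elastase, each enzyme added to 12 µM substrate solution over mineral oil, shaken at 37 °C. Buffers: trypsin 10 mM Tris-HCl pH 7.8; kallikrein 50 mM Tris pH 9.0; cathepsin B 100 mM potassium phosphate pH 6.0; elastase 10 mM Tris-HCl pH 7.5. Released fluorophore in the oil is diluted with n-heptane and quantified at 424 nm against oil absorbance at 272 nm.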

Substrate in data set [3]: COCCOCCOCCOCCOC(=O)N[C@@H](C)C(=O)N[C@H](C)C(=O)N(C)c1ccc(C#C/C=C/c2ccc([N+](=O)[O-])c(O)c2)cc1
Nature of the data set: Proteolysis constant (Km), when mixed with elastase enzyme for the conversion of water-soluble compound to fluorescent oil-soluble compound. The gist of the method: as §1

Substrate in data set [4]: CC[C@@H](C)[C@@H](NC(=O)OCc1ccccc1)C(=O)N1CCC[C@H]1C(=O)N[C@H](CCCCC(=N)N)C(=O)N(C)c1ccc(C#C/C=C/c2ccc([N+](=O)[O-])c(O)c2)cc1
Nature of the data set: Proteolysis constant (Km), when mixed with trypsin enzyme for the conversion of water-soluble compound to fluorescent oil-soluble compound. The conditions noted are these: Sus scrofa. The procedure, abridged: as §1

B1: Neutrophil elastase (Homo sapiens), P08246 (protein)
chain: MTLGRRLACLFLACVLPALLLGGTALASEIVGGRRARPHAWPFMVSLQLRGGHFCGATLIAPNFVMSAAHCVANVNVRAVRVVLGAHNLSRREPTRQVFAVQRIFENGYDPVNLLNDIVILQLNGSATINANVQVAQLPAQGRRLGNGVQCLAMGWGLLGRNRGIASVLQELNVTVVTSLCRRSNVCTLVRGRQAGVCFGDSGSPLVCNGLIHGIASFVRGGCASGLYPDAFAPVAQFVNWIDSIIQRSEDNPCPHPRDPDPASRTH
Take B1: the Km – broadly, the concentration of substrate that gives half-maximal velocity – in data set [1] came out at 16.1 µM.

B2: Kallikrein 1 (Sus scrofa), O97506 (protein)
chain: MEVIVLFRIISFRQAVYFMCLFAAVSCGCLPQLHKNTFFRGGDVSAMYTPSARHCQMMCTFHPRCLLFSFLPADSTSVTDKRFGCFLKDSVTGMLPRVLRENAISGHSLKQCGHQIRACHRDIYKGIDMRGVNFNVSKVKTVEECQERCTNSIHCLFFTYATQAFNNAEYRNNCLLKHSPGGTPTSIKVLANVESGFSLKPCADSEIGCHMDIFQHLAFSDVDVARVIAPDAFVCRTICTYHPNCLFFTFYTNAWKIESQRNVCFLKTSHSGTPSFPTPQENAISGYSLLTCKQTLPEPCHSKIYSEVDFEGEELNVTFVQGANLCQETCTKTIRCQFFTYSLHPEDCRGEKCKCSLRLSSDGSPTKITHGMRASSGYSLRLCRSGDHSACATKANTRIVGGTDSFLGEWPWQVSLQAKLRAQNHLCGGSIIGHQWVLTAAHCFDGLSLPDIWRIYGGILNISEITKETPFSQVKEIIIHQNYKILESGHDIALLKLETPLNYTDFQKPICLPSRDDTNVVYTNCWVTGWGFTEEKGEIQNILQKVNIPLVSNEECQKSYRDHKISKQMICAGYKEGGKDACKGESGGPLVCKYNGIWHLVGTTSWGEGCARREQPGVYTKVIEYMDWILEKTQDDDGQSWMK
Turning to B2, in data set [2], the Km is 92.2 µM.

B3: Chymotrypsin-like elastase family member 2A (Sus scrofa), P08419 (protein)
chain: MIRALLLSTLVAGALSCGLPANLPQLPRVVGGEDARPNSWPWQVSLQYDSSGQWRHTCGGTLVDQSWVLTAAHCISSSRTYRVVLGRHSLSTNEPGSLAVKVSKLVVHQDWNSNQLSNGNDIALLKLASPVSLTDKIQLGCLPAAGTILPNNYVCYVTGWGRLQTNGASPDILQQGQLLVVDYATCSKPGWWGSTVKTNMICAGGDGIISSCNGDSGGPLNCQGANGQWQVHGIVSFGSSLGCNYYHKPSVFTRVSNYIDWINSVIANN
For B3, the Km in data set [3] came to 325 µM.

B4: Trypsin (Sus scrofa), P00761 (protein)
chain: FPTDDDDKIVGGYTCAANSIPYQVSLNSGSHFCGGSLINSQWVVSAAHCYKSRIQVRLGEHNIDVLEGNEQFINAAKIITHPNFNGNTLDNDIMLIKLSSPATLNSRVATVSLPRSCAAAGTECLISGWGNTKSSGSSYPSLLQCLKAPVLSDSSCKSSYPGQITGNMICVGFLEGGKDSCQGDSGGPVVCNGQLQGIVSWGYGCAQKNKPGVYTKVCNYVNWIQQTIAAN
As to B4, the Km in data set [4] was found to be 97 µM.
